Laboratory results published in paper PMC5651187 (Cellular signalling, 2017).
Substitutions are numbered along the chain they refer to.

Assays:
[1] = biological target: T1, full length Vav3 wild-type in LNCaP cells (Homo sapiens, UniProt Q9UKW4); experiment: Membrane translocation of GFP-tagged protein, confocal microscopy; type: cell-based; settings: 10 μM PMA
T1 sequence (Q9UKW4 1-847): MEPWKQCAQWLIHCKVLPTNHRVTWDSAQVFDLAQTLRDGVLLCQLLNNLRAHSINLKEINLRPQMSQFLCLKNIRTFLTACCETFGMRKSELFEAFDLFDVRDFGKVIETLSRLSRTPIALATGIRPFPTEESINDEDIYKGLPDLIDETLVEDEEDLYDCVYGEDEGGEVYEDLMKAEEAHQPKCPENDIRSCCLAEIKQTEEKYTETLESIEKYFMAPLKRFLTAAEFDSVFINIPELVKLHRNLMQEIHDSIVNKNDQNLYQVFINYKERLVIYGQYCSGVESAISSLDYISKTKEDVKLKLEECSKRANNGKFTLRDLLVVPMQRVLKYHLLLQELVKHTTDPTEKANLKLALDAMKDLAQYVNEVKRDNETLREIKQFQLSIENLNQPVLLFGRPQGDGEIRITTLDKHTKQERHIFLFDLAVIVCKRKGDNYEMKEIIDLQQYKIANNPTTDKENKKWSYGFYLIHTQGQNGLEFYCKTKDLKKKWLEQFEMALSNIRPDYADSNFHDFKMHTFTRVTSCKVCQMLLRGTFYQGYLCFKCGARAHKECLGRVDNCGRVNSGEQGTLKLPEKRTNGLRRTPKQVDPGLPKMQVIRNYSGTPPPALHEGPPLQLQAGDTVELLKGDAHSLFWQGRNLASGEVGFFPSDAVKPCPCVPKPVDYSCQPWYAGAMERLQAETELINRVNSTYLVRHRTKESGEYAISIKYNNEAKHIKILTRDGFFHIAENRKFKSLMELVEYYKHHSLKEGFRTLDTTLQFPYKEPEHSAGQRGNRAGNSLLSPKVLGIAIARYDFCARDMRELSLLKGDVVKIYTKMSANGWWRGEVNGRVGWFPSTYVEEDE
How it was run: (§1)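 LNCaP cells (passage 3–20) grown in RPMI 1640 with 10% FBS and 2 mM L-glutamine at 37°C, transfected with GFP constructs at 75% confluency; PMA added 24 h later. Confocal imaging with 488 nm excitation and 535–553 nm emission. Membrane/cytoplasm mean-intensity ratio from 3 membrane and 3 cytoplasm regions (~5 μm²) at 0, 5, 10, 30, 45 min (120 min where indicated). Mean ± SEM, ≥3 cells in each of ≥3 independent experiments; Student's t-test.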

Vav3 CaWT in LNCaP cells = biological target: T2, Vav3 CaWT in LNCaP cells (Homo sapiens, UniProt Q9UKW4); experiment: as above; type: cell-based; settings: 10 μM PMA
T2 sequence (Q9UKW4 177-847 limits assumed): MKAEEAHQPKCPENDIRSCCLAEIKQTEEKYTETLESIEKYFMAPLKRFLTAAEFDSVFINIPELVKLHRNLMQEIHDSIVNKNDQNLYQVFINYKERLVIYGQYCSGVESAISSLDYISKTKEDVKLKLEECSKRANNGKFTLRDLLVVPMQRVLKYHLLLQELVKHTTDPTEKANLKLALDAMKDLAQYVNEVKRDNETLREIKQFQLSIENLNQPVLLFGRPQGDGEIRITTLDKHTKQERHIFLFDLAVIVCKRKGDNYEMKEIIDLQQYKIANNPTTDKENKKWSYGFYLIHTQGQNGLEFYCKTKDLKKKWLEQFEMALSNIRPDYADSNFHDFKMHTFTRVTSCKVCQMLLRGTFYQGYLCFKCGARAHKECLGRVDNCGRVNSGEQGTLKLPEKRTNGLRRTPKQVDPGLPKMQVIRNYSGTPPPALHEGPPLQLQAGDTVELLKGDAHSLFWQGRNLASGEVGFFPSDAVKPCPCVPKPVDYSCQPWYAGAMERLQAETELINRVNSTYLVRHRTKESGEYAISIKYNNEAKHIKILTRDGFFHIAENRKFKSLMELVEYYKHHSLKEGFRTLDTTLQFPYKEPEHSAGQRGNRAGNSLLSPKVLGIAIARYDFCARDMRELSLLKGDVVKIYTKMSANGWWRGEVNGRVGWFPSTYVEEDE
How it was run: as §1

Vav3 5X in LNCaP cells = biological target: T3, Vav3 5X in LNCaP cells (Homo sapiens, UniProt Q9UKW4, R523S/T522M/T537L/V524P/Y539K); experiment: as above; type: cell-based; settings: 10 μM PMA
T3 sequence (Q9UKW4 1-847 T522M/R523S/V524P/T537L/Y539K): T1 sequence (Q9UKW4 1-847) with T522M, R523S, V524P, T537L, Y539K
How it was run: as §1

[2] = biological target: T4, Vav2 C1 5X (D9M/K10S/T11P/T24L/Y26K) (Homo sapiens, UniProt P52735, D532M/K533S/T534P/T547L/Y549K); experiment: [3H]PDBu binding, polyethylene glycol precipitation assay
T4 sequence (P52735 523-572 D532M/K533S/T534P/T547L/Y549K): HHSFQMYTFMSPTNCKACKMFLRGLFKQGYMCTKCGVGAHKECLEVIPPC
How it was run: (§2)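 GST-fused C1 domain, cloned into pGEX-5x-1 and expressed in BL21 cells. Cultures grown in LB at 37°C to OD 0.5, induced with 0.5 mM IPTG, then grown 4 h at 37°C. Cells lysed with bacterial extraction reagent; protein purified and eluted on a GST spin column. Kd for [3H]PDBu determined by polyethylene glycol precipitation. Values are mean ± SEM of three experiments.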

Vav3 C1 2X (T24L/Y26K) = biological target: T5, Vav3 C1 2X (T24L/Y26K) (Homo sapiens, UniProt Q9UKW4, T537L/Y539K); experiment: as above
T5 sequence (Q9UKW4 513-562 T537L/Y539K): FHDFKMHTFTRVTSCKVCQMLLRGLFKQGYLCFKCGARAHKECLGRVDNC
How it was run: as §2

[3] = biological target: T6, Vav3 C1 3X (T9M/R10S/V11P) (Homo sapiens, UniProt Q9UKW4, R523S/T522M/V524P); experiment: [3H]PDBu binding, polyethylene glycol precipitation assay
T6 sequence (Q9UKW4 513-562 T522M/R523S/V524P): T5 sequence (Q9UKW4 513-562 T537L/Y539K) with T10M, R11S, V12P, L25T, K27Y
How it was run: as §2, with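 “two replicates.” for “three experiments.”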

[4] = biological target: T7, Vav3 C1 5X (T9M/R10S/V11P/T24L/Y26K) (Homo sapiens, UniProt Q9UKW4, R523S/T522M/T537L/V524P/Y539K); experiment: [3H]PDBu binding, polyethylene glycol precipitation assay
T7 sequence (Q9UKW4 513-562 T522M/R523S/V524P/T537L/Y539K): T5 sequence (Q9UKW4 513-562 T537L/Y539K) with T10M, R11S, V12P
How it was run: as §2

Vav1 C1 WT = settings: GST-tagged C1 domain; NA, no activity; ref [17]; cited from earlier work
Vav1 C1 2X (T24L/Y26K) = settings: GST-tagged C1 domain; NA, no activity; ref [17]; cited from earlier work
[5] = biological target: Vav1 C1 3X (E9M/E10S/T11P); settings: ref [17], cited from earlier work
[6] = biological target: Vav1 C1 5X (E9M/E10S/T11P/T24L/Y26K); settings: ref [17], cited from earlier work
[7] = system: C1 domain of PKCδ with the corresponding residues in the Vav1 C1 domain; settings: five amino acids replaced; ref [17]; cited from earlier work
[8] = GST-tagged C1 domain, mean ± SEM of triplicate experiments

In the case of `CCCCCCCCCCCCCC(=O)O[C@@H]1[C@@H](C)[C@@]2(O)[C@@H](C=C(CO)C[C@]3(O)C(=O)C(C)=C[C@@H]23)[C@@H]2C(C)(C)[C@]12OC(C)=O` [PMA, phorbol 12-myristate 13-acetate], the “membrane translocation in response to phorbol ester” value (from here on “membrane translocation in response”) [1] is reported as “neither the wild-type Vav3 nor the Vav3 CaWT translocated”, the “membrane translocation in response” value (Vav3 CaWT in LNCaP cells) is reported as “neither the wild-type Vav3 nor the Vav3 CaWT translocated” and the “membrane translocation in response” value (Vav3 5X in LNCaP cells) is reported as “became visible after 10 min but became more evident after 2 h”.
In the case of `CCCC(=O)O[C@@H]1[C@@H](C)[C@@]2(O)[C@@H](C=C(CO)C[C@]3(O)C(=O)C(C)=C[C@@H]23)[C@@H]2C(C)(C)[C@]12OC(=O)CCC` [PDBu, Phorbol 12,13-dibutyrate], the “Relative to PKCδ C1b” value [2] is reported as 3370 ×, the Kd [2, 8] is reported as 650.7 ± 2.6 nM and the “Relative to PKCδ C1b” value (Vav3 C1 2X (T24L/Y26K)) is reported as 938 ×. For the same compound, the Kd (Vav3 C1 2X (T24L/Y26K); [8]) was 188 ± 35 nM, the “Relative to PKCδ C1b” value [3] was 4380 × and the Kd ([3]; GST-tagged C1 domain, mean ± SEM, only 2 replicates) was 840 ± 120 nM. For the same compound, the “Relative to PKCδ C1b” value [4] was 23.5×, the Kd [4, 8] was 4.7 ± 0.8 nM and the Kd (Vav1 C1 WT) was “no detectable binding”. For the same compound, the Kd (Vav1 C1 2X (T24L/Y26K)) was “did not restore phorbol ester binding”, the Kd ([5]; GST-tagged C1 domain) was 7330 ± 490 nM and the “Relative to PKCδ C1b” value [5] was 38,000 ×. The Kd ([6]; GST-tagged C1 domain) was 1.05 ± 0.14 nM, the “Relative to PKCδ C1b” value [6] was 5.4× and the PDBu binding affinity [7] was “abolished detectable PDBu binding affinity”.
